Consider eleven compounds from ChEMBL document CHEMBL1158484 (J Med Chem, 2009).

Data set [1] relates to Trypanosoma brucei rhodesiense. In words: Antitrypanosomal activity against bloodstream Trypanosoma brucei rhodesiense STIB900 infected in NMRI mouse assessed as survival rate at 5 mg/kg, ip administered 4 consecutive days from day 3 to 6 postinfection. It counts as functional. The following applies: route intraperitoneal. A digest of the protocol: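 Female NMRI mice infected ip with 2×10^4 STIB900 bloodstream forms. Groups of four treated on days 3–6 postinfection. Compounds in DMSO diluted with water to a final 10% DMSO. Untreated infected controls. Tail blood checked for parasitemia to day 60. Surviving aparasitemic mice at day 60 scored cured; mean survival time in days from recorded deaths.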

The nature of data set [2]: Selectivity index, ratio of IC50 for rat L6 cells to IC50 for chloroquine-resistant Plasmodium falciparum K1. It is filed as toxicity, cell-based. The following applies: read-out: Ratio IC50. Put shortly:
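Ratio of L6 IC50 to P. falciparum K1 IC50. L6: 4000 cells, 70 h at 37 °C, Alamar blue fluorescence. Parasites: infected human erythrocytes (1.25% hematocrit, 0.3% parasitemia) in low-O2 gas for 48 h, then [3H]-hypoxanthine for 24 h, uptake counted. Sigmoidal IC50s, two independent runs in duplicate.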

For the next data set, the system named is Plasmodium falciparum. In words: Antiplasmodial activity after 48 hrs against chloroquine-resistant Plasmodium falciparum K1 infected human erythrocytes by [3H]hypoxanthine uptake. It is filed as functional, organism-based.
Data set [3] has as its system Trypanosoma brucei rhodesiense. Kind of data set: Antitrypanosomal activity against bloodstream Trypanosoma brucei rhodesiense STIB900 after 70 hrs by alamar blue assay. It counts as functional, organism-based. Particulars: STIB900, 70 h. Put shortly: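 Bloodstream forms, 2000 per well, in supplemented MEM with Earle's salts (0.2 mM 2-mercaptoethanol, 1 mM pyruvate, 0.5 mM hypoxanthine, 15% heat-inactivated horse serum). Serial dilutions, 70 h at 37 °C, 5% CO2. IC50 from sigmoidal curves; two independent runs in duplicate. DMSO ≤1%.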
(Resazurin is reduced to fluorescent resorufin, in cell work by metabolically active cells.)

Data set [4] is described as follows: Selectivity index, ratio of IC50 for rat L6 cells to IC50 for bloodstream Trypanosoma brucei rhodesiense STIB900. It is filed as toxicity, cell-based. The following applies: read-out: Ratio IC50.
In data set [5] the test system is Trypanosoma brucei rhodesiense. In words: Antitrypanosomal activity against bloodstream Trypanosoma brucei rhodesiense STIB900 infected in NMRI mouse assessed as parasite free mouse survival at 5 mg/kg, ip administered for 4 consecutive days from day 3 to 6 postinfection measured up to 60 days. It counts as functional, organism-based. Also on record: dose 5 mg/kg. Put shortly:
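Female NMRI mice infected ip with 2×10^4 STIB900 bloodstream forms; groups of four dosed on 4 consecutive days, days 3-6 postinfection. Compounds in DMSO diluted with water to 10% DMSO. Untreated infected controls. Tail-blood parasitemia followed to day 60; surviving aparasitemic mice at day 60 scored cured; mean survival time recorded.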

The nature of data set [6]: Selectivity index, ratio of IC50 for rat L6 cells to IC50 for axenic amastigotes of Leishmania donovani MHOM/SD/62/1S-CL2D. It is filed as toxicity, cell-based. The following applies: read-out: Ratio IC50. Put shortly:
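Ratio of L6 IC50 to L. donovani IC50. L6: 4000 cells in RPMI 1640 with 10% FBS, 70 h at 37 °C, then Alamar blue 2–3 h, fluorescence 536/588 nm. Leishmania: 6×10^4 axenic amastigotes per well, 2-fold dilutions, 72 h at 37 °C in 5% CO2, tetrazolium CellTiter read at 490 nm. IC50 from a four-parameter dose–response fit.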

Another data set concerns Leishmania donovani. In words: Antileishmanial activity against axenic amastigotes of Leishmania donovani MHOM/SD/62/1S-CL2D after 72 hrs. It is filed as functional, organism-based. A digest of the protocol:
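Axenic amastigotes (adapted from promastigotes), 6×10^4 per well, amastigote medium, 37 °C. 2-fold compound dilutions; 72 h at 37 °C, humidified 5% CO2. Growth read by tetrazolium CellTiter absorbance at 490 nm several hours after reagent addition. IC50 from four-parameter dose–response fit. DMSO ≤1%.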

The test system of the next data set is L6. Kind of data set: Cytotoxicity against rat L6 cells after 70 hrs by alamar blue assay. It is filed as cell-based. The following applies: L6, 70 h.

Activity calls are given as the source filed them. The rule behind the calls is not given here.

For `N=C(N)c1ccc(OCCCCCOc2ccc(C(=N)N)cc2)cc1` [PENTAMIDINE], in [1], the Survival was more than 45 days.

By IC50 is commonly meant the concentration that gives 50% inhibition. A lower IC50 goes with greater potency in that assay. Consider `CC(C)NC(=N)c1ccc(OCCCCCOc2ccc(C(=N)NC(C)C)nc2)cn1`, for which the selectivity ratio in data set [2] came out at 24700; in [4], 4350; in data set [6] it was 25. Moreover, the IC50 in the data set on Plasmodium falciparum stood at 0.006 µM; in data set [3], 0.034 µM; with Leishmania donovani, 6 µM; with L6 it was 148 µM. In addition, the outcome in data set [5] was inactive. Moreover, in data set [1], the Survival is 18.5 days.

For the compound `c1cc(C2=NCCN2)ncc1OCCCCCOc1ccc(C2=NCCN2)nc1`, the selectivity ratio in [2] was 2290; in data set [4], 484; in data set [6], 2. Besides, the IC50 in the data set with Plasmodium falciparum was 0.036 µM; in data set [3], 0.17 µM; with Leishmania donovani it was 36 µM; in the data set on L6 it was 82.3 µM. The outcome in [5] was inactive. Further, in data set [1], the Survival amounted to 12.75 days.

`CC(C)NC(=N)c1ccc(OCCCCCOc2ccc(C(=N)NC(C)C)cn2)nc1`: the selectivity ratio is more than 605 in data set [2], more than 562 in [4] and 2 in [6]. The half-inhibitory concentration (IC50) in the data set with Plasmodium falciparum is 0.256 µM; in data set [3], 0.276 µM; with Leishmania donovani it was more than 100 µM; in the data set with L6, more than 155 µM.

Take `N=C(N)c1cc(OCCCCCOc2ccnc(C(=N)N)c2)ccn1`: the selectivity ratio in [2] stood at 3710; in data set [4], 1160; in data set [6], 2. Also, the half-maximal inhibitory concentration (IC50) in the data set on Plasmodium falciparum turned out to be 0.016 µM; in [3], 0.051 µM; with Leishmania donovani it was 38 µM; in the data set on L6, 59.3 µM. The outcome in data set [5] was inactive. Further, the Survival in [1] is 14 days.

Turning to `CC(C)NC(=N)c1cc(OCCCCCOc2ccnc(C(=N)NC(C)C)c2)ccn1`, the selectivity ratio in [2] is more than 117; in [4], more than 91; in data set [6] it was 2. In addition, the IC50 with Plasmodium falciparum was 1.33 µM; in data set [3], 1.7 µM; in the data set on Leishmania donovani, more than 100 µM; in the data set on L6 it was more than 155 µM.

With `CO/N=C(\N)c1ccc(OCCCCCOc2ccc(/C(N)=N\OC)cn2)nc1`, the selectivity ratio in [2] was more than 83; in [4], more than 7; in data set [6], 2. Moreover, the concentration for half-maximal inhibition (IC50) was 2.24 µM with Plasmodium falciparum, 25.9 µM in data set [3], more than 100 µM with Leishmania donovani and more than 185 µM in the data set on L6.

Regarding `N/C(=N\O)c1cccc(OCCCCCOc2cccc(/C(N)=N/O)n2)n1`, the selectivity ratio in data set [2] was determined as 5; in data set [4], 3; in [6] it was 1. The IC50 is 10.5 µM in the data set with Plasmodium falciparum, 19 µM in data set [3], more than 50 µM in the data set on Leishmania donovani and 52.2 µM in the data set on L6.

As to `c1cc(OCCCCCOc2ccc(C3=NCCN3)cn2)ncc1C1=NCCN1`, the selectivity ratio came out at 60 in data set [2], 78 in [4] and 1 in data set [6]. In addition, the 50% inhibitory concentration (IC50) with Plasmodium falciparum is 1.86 µM; in data set [3], 1.42 µM; in the data set on Leishmania donovani, more than 100 µM; in the data set on L6, 111 µM.

In the case of `c1cc(OCCCCCOc2cccc(C3=NCCN3)n2)nc(C2=NCCN2)c1`, the selectivity ratio was 26 in data set [2], 5 in data set [4] and less than 1 in data set [6]. Moreover, the 50% inhibitory concentration (IC50) was determined as 0.568 µM in the data set on Plasmodium falciparum, 3.07 µM in data set [3], 24 µM in the data set on Leishmania donovani and 14.6 µM in the data set on L6.

As for `c1cc(OCCCCCOc2ccnc(C3=NCCN3)c2)cc(C2=NCCN2)n1`, the selectivity ratio in [2] was 19; in data set [4] it was 6; in [6], less than 1. The half-maximal inhibitory concentration (IC50) with Plasmodium falciparum was 4.26 µM; in [3], 12.5 µM; with Leishmania donovani it was more than 100 µM; with L6 it was 80.8 µM.
